Experimental data as given in ChEMBL document CHEMBL3124793, “Discovery of spirofused piperazine and diazepane amides as selective histamine-3 antagonists with in vivo efficacy in a mouse model of cognition” (J Med Chem, 2014).
In brackets after ≈: the same amount, converted by molar mass. Activity calls are given as the source filed them. No cut-off for these calls is given here.

Key:
[1] = Octanol-water partition coefficient, log D of the compound by shake flask HPLC analysis; format: physicochemical
Procedure, shortened: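 logD between octanol and water by shake-flask with HPLC analysis.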

[2] = biological target: T1, Histamine H3 receptor (Homo sapiens, UniProt Q9Y5N1); test: Antagonist activity at human histamine H3 receptor long form expressed in CHOK1 cells assessed as inhibition of R-alpha-methylhistamine-induced [35S]GTPgammaS binding after 3 hrs by scintillation proximity assay; format: functional, cell-based, CHO-K1
Procedure, shortened: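 Membranes from CHO-K1 cells stably expressing human H3R long form (445 aa) incubated 3 h with test compound, 25 nM R-α-methylhistamine, 10 μM GDP, 0.2 nM [35S]GTPγS and WGA PVT SPA beads; bead-bound [35S]GTPγS counted by scintillation. Average of n > 2, standard error <20%.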

[3] = Intrinsic clearance in rat liver microsomes; format: ADME; conditions: read-out: CLH
[4] = Intrinsic clearance in human liver microsomes; format: ADME; conditions: read-out: CLH
Procedure, shortened: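 Human liver microsomal clearance, expressed as μL/min/mg.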

[5] = system: MDCK; test: Efflux ratio of apparent permeability from apical to basolateral side over basolateral to apical side in MDCK cells; format: ADME, cell-based, Canis lupus familiaris; conditions: dog
Procedure, shortened: (§1)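 MDCK monolayers; A-to-B Papp in 1 × 10⁻⁶ cm/s; efflux taken as ratio of A-to-B Papp over B-to-A Papp.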

[6] = Percentage unbound in rat plasma; format: ADME, cell-free
Procedure, shortened: (§2)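 Plasma protein binding in human or rat plasma, expressed as percent free.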

[7] = Apparent permeability from apical to basolateral side in MDCK cells; format: ADME, cell-based, Canis lupus familiaris; conditions: dog; procedure, shortened: as §1
[8] = Percentage unbound in human plasma; format: ADME, cell-free; procedure, shortened: as §2
[9] = Equilibrium solubility of the compound at pH 7.4; format: physicochemical; conditions: buffer
[10] = biological target: Voltage-gated inwardly rectifying potassium channel KCNH2 (Homo sapiens, UniProt Q12809); test: Inhibition of human ERG expressed in CHOK1 cells by electrophysiological analysis
[11] = biological target: T1, Histamine H3 receptor; test: Displacement of [3H]-N-alpha-methylhistamine from human histamine H3 receptor expressed in CHOK1 cells after 1.5 hrs by scintillation proximity assay; format: cell-based, CHO-K1
Procedure, shortened: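 Human H3R-CHO-K1 membranes incubated 1.5 h with test compound and [3H]-N-α-methylhistamine in SPA format; nonspecific binding defined with 10 μM imetit; bead-bound radioligand counted. Average of n > 2, standard error <50%.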

[12] = system: Rattus norvegicus; test: […] clearance in rat at 1.8 umol/kg, iv; format: ADME, organism-based; conditions: in vivo
Procedure, shortened: (§3)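 IV dosing in male fasted rats, doses in μmol/kg; mean Vss, half-life and clearance derived; number of rats per compound reported.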

[13] = Half life in rat at 1.8 umol/kg, iv; format: ADME, organism-based; conditions: in vivo; procedure, shortened: as §3
[14] = Volume of distribution at steady state in rat at 1.8 umol/kg, iv; format: ADME, organism-based; conditions: in vivo, read-out: Vdss; procedure, shortened: as §3
[15] = biological target: T1, Histamine H3 receptor; test: Inverse agonist activity at human histamine H3 receptor long form expressed in CHOK1 cells assessed as reduction in [35S]GTPgammaS binding after 3 hrs by scintillation proximity assay; format: functional, cell-based; conditions: CHO-K1
Procedure, shortened: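 Basal [35S]GTPγS binding, without agonist stimulation, to membranes expressing recombinant human H3R.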

[16] = system: Rattus norvegicus; test: […] clearance in rat at 2.3 umol/kg, iv; format: ADME, organism-based; conditions: in vivo; procedure, shortened: as §3
[17] = Half life in rat at 2.3 umol/kg, iv; format: ADME, organism-based; conditions: in vivo; procedure, shortened: as §3
[18] = Volume of distribution at steady state in rat at 2.3 umol/kg, iv; format: ADME, organism-based; conditions: in vivo, read-out: Vdss; procedure, shortened: as §3

T1 sequence (Q9Y5N1 whole entry): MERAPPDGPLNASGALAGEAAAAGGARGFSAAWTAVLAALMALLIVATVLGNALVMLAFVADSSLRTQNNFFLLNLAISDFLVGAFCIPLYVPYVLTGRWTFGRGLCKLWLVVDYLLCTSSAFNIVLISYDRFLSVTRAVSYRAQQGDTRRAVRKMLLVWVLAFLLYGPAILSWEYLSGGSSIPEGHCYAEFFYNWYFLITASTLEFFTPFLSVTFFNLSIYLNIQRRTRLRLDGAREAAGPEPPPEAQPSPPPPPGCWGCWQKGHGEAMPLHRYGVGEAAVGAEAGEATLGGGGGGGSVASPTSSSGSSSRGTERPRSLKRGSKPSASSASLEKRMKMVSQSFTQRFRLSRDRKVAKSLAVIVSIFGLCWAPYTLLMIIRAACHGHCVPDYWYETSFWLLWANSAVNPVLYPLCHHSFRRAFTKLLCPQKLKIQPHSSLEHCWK
Sequence of Voltage-gated inwardly rectifying potassium channel KCNH2 (Q12809 whole entry): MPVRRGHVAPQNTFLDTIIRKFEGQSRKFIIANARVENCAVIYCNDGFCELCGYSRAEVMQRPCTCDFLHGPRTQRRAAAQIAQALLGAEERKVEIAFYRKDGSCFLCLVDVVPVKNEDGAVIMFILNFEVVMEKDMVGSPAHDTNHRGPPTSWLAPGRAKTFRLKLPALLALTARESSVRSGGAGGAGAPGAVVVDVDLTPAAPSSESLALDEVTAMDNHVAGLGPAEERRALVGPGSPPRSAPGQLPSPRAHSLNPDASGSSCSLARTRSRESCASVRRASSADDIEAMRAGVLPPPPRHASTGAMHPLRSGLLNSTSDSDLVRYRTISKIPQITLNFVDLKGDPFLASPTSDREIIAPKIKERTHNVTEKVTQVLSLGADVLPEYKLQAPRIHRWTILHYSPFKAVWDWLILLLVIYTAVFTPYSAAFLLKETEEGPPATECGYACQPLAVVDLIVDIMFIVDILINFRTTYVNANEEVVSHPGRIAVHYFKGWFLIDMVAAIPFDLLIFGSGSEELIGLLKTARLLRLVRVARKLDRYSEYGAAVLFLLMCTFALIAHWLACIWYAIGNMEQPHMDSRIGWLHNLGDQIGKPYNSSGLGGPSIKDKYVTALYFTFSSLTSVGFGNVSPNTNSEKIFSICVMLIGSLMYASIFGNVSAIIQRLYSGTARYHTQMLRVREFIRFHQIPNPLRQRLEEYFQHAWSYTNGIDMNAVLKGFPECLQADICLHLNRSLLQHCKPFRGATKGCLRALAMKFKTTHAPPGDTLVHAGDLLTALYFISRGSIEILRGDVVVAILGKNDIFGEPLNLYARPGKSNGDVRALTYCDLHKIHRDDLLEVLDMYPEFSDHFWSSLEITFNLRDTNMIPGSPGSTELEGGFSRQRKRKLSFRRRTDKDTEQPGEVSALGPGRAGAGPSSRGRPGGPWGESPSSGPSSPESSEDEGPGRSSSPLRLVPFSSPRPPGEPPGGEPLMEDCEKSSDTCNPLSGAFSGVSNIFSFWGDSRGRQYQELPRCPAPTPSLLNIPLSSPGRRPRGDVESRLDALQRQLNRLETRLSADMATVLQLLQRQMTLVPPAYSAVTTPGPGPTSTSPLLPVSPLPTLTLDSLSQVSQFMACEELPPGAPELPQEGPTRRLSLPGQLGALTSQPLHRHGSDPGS

SMILES	logD [1]	IC50 [2] [nM]	IC50 [10] [nM]	Ki [11] [nM]	further results
CC(C)N1CCCN(C(=O)C2CC3(CCN(C4CCOCC4)CC3)C2)CC1	-1.78	14			
O=C(C1CC12CCN(C1CCCCC1)CC2)N1CCN(C2CCCCC2)CC1 (racemic)			20800	19	microsomal CLint [3]: 31 µL/min/mg; microsomal CLint [4]: 14 µL/min/mg; Ratio [5]: > 2; fraction unbound [6]: 0.62; Papp A→B [7]: < 1.7 ×10⁻⁶ cm/s; fraction unbound [8]: 0.81; solubility thermodynamic [9]: > 500 µM
O=C(c1ccccc1)N1CCCC2(CCN(C(=O)N3CCCN(C4CCC4)CC3)C2)C1 (stereo not drawn)	1.01	4			
O=C(C1CC12CCN(C1CCOCC1)CC2)N1CCCN(C2CCC2)CC1 (racemic)	0.18	17		3	
O=C(c1ccccc1)N1CCC2(CCCN(C(=O)N3CCCN(C4CCC4)CC3)C2)CC1	1.62	18			
CN1CCN(C(=O)C2CC23CCN(C2CCOCC2)CC3)CC1 (racemic)		1100		1300	
CC(C)N1CCN(C(=O)[C@@H]2CC23CCN(C2CCOCC2)CC3)CC1	-0.35	87		16	
O=C(N1CCCN(C2CCC2)CC1)N1CCC2(CCCN(C3CCOCC3)C2)C1 (stereo not drawn)	0.23	4.4	> 33000		
O=C(C1CC12CCN(C1CCOCC1)CC2)N1CCN(C2CCCCC2)CC1 (racemic)	0.74	12		26	
O=C(C1CC12CCN(C1CCOCC1)CC2)N1CCN(C2CC2)CC1 (racemic)				11	microsomal CLint [3]: 20 µL/min/mg; microsomal CLint [4]: < 4 µL/min/mg; Papp A→B [7]: 8.4 ×10⁻⁶ cm/s; solubility thermodynamic [9]: > 500 µM
O=C(C1CC2(CCN(C3CCOCC3)CC2)C1)N1CCCN(C2CCC2)CC1	-0.89	0.8			
O=C(N1CCCN(C2CCC2)CC1)N1CCC2(CCCN(S(=O)(=O)c3ccccc3)C2)C1 (stereo not drawn)	1.74	6.5	> 33000		
O=C(c1ccccc1)N1CCC2(CC1)CCN(C(=O)N1CCCN(C3CCC3)CC1)C2	1.22	3.6	> 33000		
CC(C)S(=O)(=O)N1CCC2(CCN(C(=O)N3CCCN(C4CCC4)CC3)C2)CC1	0.8	3.2	> 33000		CL [12]: 53 mL/min/kg; half-life [13]: 36 min; Vd [14]: 2.1 L/kg; microsomal CLint [3]: 34 µL/min/mg; microsomal CLint [4]: 20 µL/min/mg; Ratio [5]: 6; Papp A→B [7]: 7.8 ×10⁻⁶ cm/s; solubility thermodynamic [9]: > 500 µM
O=C(C1CC12CCC(C1CCCCC1)CC2)N1CCN(C2CCC2)CC1 (racemic)				> 10000	solubility thermodynamic [9]: 1 µM (≈ 0.359 µg/mL)
O=C(C1CC12CCN(C1CCOCC1)CC2)N1CCN(C2CCCCCC2)CC1 (racemic)				65	
CC(C)N1CCN(C(=O)N2CCC3(CCCN(C4CCOCC4)C3)C2)CC1 (stereo not drawn)	-0.19	140	> 33000		
CC(C)N1CCCN(C(=O)C2CC3(CCN(C(=O)c4ccccc4)CC3)C2)CC1	1.63	12	> 33000		
O=C(C1CC2(CCN(C3CCOCC3)CC2)C1)N1CCN(C2CCCCC2)CC1	0.75	1.6			
O=C(C1CC12CCN(C1CCOCC1)CC2)N1CCN(C2CCC2)CC1 (racemic)	0.24	3.6		1.3	microsomal CLint [3]: < 4 µL/min/mg; microsomal CLint [4]: 29 µL/min/mg; fraction unbound [6]: 0.8; Papp A→B [7]: 3.9 ×10⁻⁶ cm/s; fraction unbound [8]: 0.91; solubility thermodynamic [9]: > 500 µM; Activity [15]: Active

SMILES	logD [1]	IC50 [2] [nM]	IC50 [10] [nM]	Ki [11] [nM]	further results
O=C(c1ccccc1)N1CCC2(CC1)CCN(C(=O)C1CCN(C3CCC3)CC1)C2		340			
O=C(c1ccccc1)N1CCC2(CC1)CCN(C(=O)N1CCN(C3CCC3)CC1)C2	1.8	13	> 33000		CL [16]: 91 mL/min/kg; half-life [17]: 66 min; Vd [18]: 3.7 L/kg; microsomal CLint [3]: 25 µL/min/mg; microsomal CLint [4]: 18 µL/min/mg; Ratio [5]: 4.5; Papp A→B [7]: 8.8 ×10⁻⁶ cm/s; solubility thermodynamic [9]: > 500 µM
O=C(C1CC12CCN(Cc1ccccc1)CC2)N1CCN(C2CCCCC2)CC1 (racemic)	2.81			103	
O=C(C1CC12CCN(C1CCC1)CC2)N1CCN(C2CCOCC2)CC1 (racemic)		66		67	
O=C(N1CCN(C2CCC2)CC1)N1CCC2(CCN(S(=O)(=O)c3ccccc3)CC2)C1	2.27	21			
CC(C)N1CCC2(CC1)CC2C(=O)N1CCN(C2CCCCC2)CC1 (racemic)	0.74	19		47	
CC(C)N1CCN(C(=O)C2CC23CCN(C2CCOCC2)CC3)CC1 (racemic)		3.2		3	microsomal CLint [3]: 24 µL/min/mg; microsomal CLint [4]: < 4 µL/min/mg; fraction unbound [6]: 0.69; Papp A→B [7]: 5.4 ×10⁻⁶ cm/s; fraction unbound [8]: 0.87; solubility thermodynamic [9]: > 500 µM
O=C(c1ccccc1)N1CCC2(CC1)CC(C(=O)N1CCN(C3CCC3)CC1)C2	2.09		> 33000		
O=C(C1CC2(CCN(c3ccccc3)CC2)C1)N1CCN(C2CCC2)CC1	3.25	66	> 33000		
O=C(N1CCCN(C2CCC2)CC1)N1CCC2(CCN(S(=O)(=O)c3ccccc3)CC2)C1	1.71	2.7	> 33000		
O=C(C1CC12CCN(C1CCOCC1)CC2)N1CCN(c2ccncc2)CC1 (racemic)	-1.09			8.4	
O=C(C1CC12CCN(c1ccncc1)CC2)N1CCN(C2CCCCC2)CC1 (racemic)	1.09	83		55	
O=C(C1CC12CCN(C1CCOCC1)CC2)N1CCN(C2CCCC2)CC1 (racemic)				1.4	microsomal CLint [3]: 43 µL/min/mg; microsomal CLint [4]: 7.2 µL/min/mg; fraction unbound [6]: 0.65; Papp A→B [7]: < 2.2 ×10⁻⁶ cm/s; fraction unbound [8]: 0.5; solubility thermodynamic [9]: > 500 µM
CC(C)N1CCN(C(=O)N2CCC3(CCN(C4CCOCC4)CC3)C2)CC1	-0.87	32	> 33000		
O=C(C1CC2(CCN(C3CCOCC3)CC2)C1)N1CCN2CCCCC2C1 (stereo not drawn)	-0.46	6.3			
O=C(C1CC12CCN(CCc1ccccc1)CC2)N1CCN(C2CCCCC2)CC1 (racemic)		16		21	
O=C(C1CC12CCNCC2)N1CCN(C2CCCCC2)CC1 (racemic)	-1	360	> 33000	439	
CC(C)N1CCN(C(=O)N2CC3(CCN(C4CCOCC4)CC3)C2)CC1		900		97	
O=C(C1CC12CCN(c1ccccc1)CC2)N1CCN(C2CCCCC2)CC1 (racemic)	3.63			1670	
